From ChEMBL document CHEMBL3045158, “Synthesis and antiviral activities of chiral thiourea derivatives containing an alpha-aminophosphonate moiety” (J Agric Food Chem, 2009)
In brackets after ≈: the same amount, converted by molar mass.

Key:
Tobacco mosaic virus [1] = experiment: Antiviral activity against Tobacco mosaic virus (TMV) in compound treated Nicotiana tabacum L.leaves assessed as curative effect from local lesions at 500 ug/ml measured after 3 to 4 days; type: functional
Tobacco mosaic virus [2] = experiment: Antiviral activity against Tobacco mosaic virus (TMV) in compound treated Nicotiana tabacum L.leaves assessed as protective effect from local lesions at 500 ug/ml measured after 3 to 4 days; type: functional
Method in brief: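 Half-leaf test on same-age N. tabacum L. leaves: compound solution smeared on the left half, solvent on the right as control. Leaves were inoculated 12 h later by brush with TMV at 6 × 10-3 mg/mL on silicon carbide-dusted leaves, then rinsed with water. Local lesions were counted 3–4 days later, three repetitions. Inhibition % = (control lesions − treated lesions)/control lesions × 100.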

Tobacco mosaic virus [3] = experiment: Antiviral activity against Tobacco mosaic virus (TMV) in compound treated Nicotiana tabacum L.leaves assessed as curative effect at 125 ug/ml; type: functional
Tobacco mosaic virus [4] = experiment: Antiviral activity against Tobacco mosaic virus (TMV) in compound treated Nicotiana tabacum L.leaves assessed as curative effect at 500 ug/ml; type: functional
Tobacco mosaic virus [5] = experiment: Antiviral activity against Tobacco mosaic virus (TMV) in compound treated Nicotiana tabacum L.leaves assessed as curative effect; type: functional, organism-based
Tobacco mosaic virus [6] = experiment: Antiviral activity against Tobacco mosaic virus (TMV) in compound treated Nicotiana tabacum L.leaves assessed as curative effect at 250 ug/ml; type: functional

CC(C)OP(=O)(OC(C)C)C(NC(=S)N[C@H](C)C1CCCCC1)c1ccccc1 (stereo not given in full)
Activity (Tobacco mosaic virus [1]): 34.6% | Activity (Tobacco mosaic virus [2]): 33.7%

CCCCOP(=O)(OCCCC)C(NC(=S)N[C@@H](C)C1CCCCC1)c1ccccc1 (stereo not given in full)
Activity (Tobacco mosaic virus [3]): 32.9% | Activity (Tobacco mosaic virus [1]): 50.4% | Activity (Tobacco mosaic virus [4]): 50.4% | EC50 (Tobacco mosaic virus [5]): 379 µg/mL (≈ 809 µM) | Activity (Tobacco mosaic virus [6]): 37.2% | Activity (Tobacco mosaic virus [2]): 36.3%

CCCCOP(=O)(OCCCC)C(NC(=S)N[C@H](C)C1CCCCC1)c1ccccc1 (stereo not given in full)
Activity (Tobacco mosaic virus [1]): 34.6% | Activity (Tobacco mosaic virus [2]): 33.7%

CCOP(=O)(OCC)C(NC(=S)N[C@@H](C)c1ccccc1)c1ccccc1 (stereo not given in full)
Activity (Tobacco mosaic virus [1]): 41.8% | Activity (Tobacco mosaic virus [2]): 37.6%

CCOP(=O)(OCC)C(NC(=S)N[C@H](C)c1ccccc1)c1ccccc1 (stereo not given in full)
Activity (Tobacco mosaic virus [1]): 45.2% | Activity (Tobacco mosaic virus [2]): 42.6%

CCOP(=O)(OCC)C(NC(=S)N[C@@H](C)C1CCCCC1)c1ccccc1 (stereo not given in full)
Activity (Tobacco mosaic virus [1]): 36.3% | Activity (Tobacco mosaic virus [2]): 36.4%

CCOP(=O)(OCC)C(NC(=S)N[C@H](C)C1CCCCC1)c1ccccc1 (stereo not given in full)
Activity (Tobacco mosaic virus [1]): 40.1% | Activity (Tobacco mosaic virus [2]): 33.1%

CCCOP(=O)(OCCC)C(NC(=S)N[C@@H](C)c1ccccc1)c1ccccc1 (stereo not given in full)
Activity (Tobacco mosaic virus [3]): 30.9% | Activity (Tobacco mosaic virus [1]): 50.5% | Activity (Tobacco mosaic virus [4]): 50.5% | EC50 (Tobacco mosaic virus [5]): 400 µg/mL (≈ 920 µM) | Activity (Tobacco mosaic virus [6]): 37.7% | Activity (Tobacco mosaic virus [2]): 42.7%

CCCOP(=O)(OCCC)C(NC(=S)N[C@H](C)c1ccccc1)c1ccccc1 (stereo not given in full)
Activity (Tobacco mosaic virus [1]): 41.9% | Activity (Tobacco mosaic virus [2]): 45.9%

CCCOP(=O)(OCCC)C(NC(=S)N[C@@H](C)C1CCCCC1)c1ccccc1 (stereo not given in full)
Activity (Tobacco mosaic virus [3]): 39.1% | Activity (Tobacco mosaic virus [1]): 54.3% | Activity (Tobacco mosaic virus [4]): 54.8% | EC50 (Tobacco mosaic virus [5]): 240 µg/mL (≈ 544 µM) | Activity (Tobacco mosaic virus [6]): 49% | Activity (Tobacco mosaic virus [2]): 30.9%

CCCOP(=O)(OCCC)C(NC(=S)N[C@H](C)C1CCCCC1)c1ccccc1 (stereo not given in full)
Activity (Tobacco mosaic virus [1]): 40.7% | Activity (Tobacco mosaic virus [2]): 37.9%

CC(C)OP(=O)(OC(C)C)C(NC(=S)N[C@@H](C)c1ccccc1)c1ccccc1 (stereo not given in full)
Activity (Tobacco mosaic virus [1]): 36.8% | Activity (Tobacco mosaic virus [2]): 36.9%

CC(C)OP(=O)(OC(C)C)C(NC(=S)N[C@H](C)c1ccccc1)c1ccccc1 (stereo not given in full)
Activity (Tobacco mosaic virus [1]): 34.5% | Activity (Tobacco mosaic virus [2]): 46.3%

CC(C)OP(=O)(OC(C)C)C(NC(=S)N[C@@H](C)C1CCCCC1)c1ccccc1 (stereo not given in full)
Activity (Tobacco mosaic virus [3]): 29% | Activity (Tobacco mosaic virus [1]): 50.4% | Activity (Tobacco mosaic virus [4]): 50.4% | EC50 (Tobacco mosaic virus [5]): 413 µg/mL (≈ 938 µM) | Activity (Tobacco mosaic virus [6]): 36.7% | Activity (Tobacco mosaic virus [2]): 36.3%

CNCC(=O)N[C@@H](CO)C(=O)N[C@H]1[C@H](O)[C@@H](O)[C@H](n2ccc(N)nc2=O)O[C@@H]1C(N)=O [NINGNANMYCIN]
Activity (Tobacco mosaic virus [3]): 41.9% | Activity (Tobacco mosaic virus [1]): 56.2% | Activity (Tobacco mosaic virus [4]): 56.2% | EC50 (Tobacco mosaic virus [5]): 227 µg/mL (≈ 512 µM) | Activity (Tobacco mosaic virus [6]): 50.7% | Activity (Tobacco mosaic virus [2]): 60.6%
